Experimental data of several laboratories.
Each line is one published result; the experiments were not run side by side.
Target: Serine/threonine-protein kinase Nek2 (NEK2, Homo sapiens, UniProt P51955)
Residues used in one study (P51955 1-445): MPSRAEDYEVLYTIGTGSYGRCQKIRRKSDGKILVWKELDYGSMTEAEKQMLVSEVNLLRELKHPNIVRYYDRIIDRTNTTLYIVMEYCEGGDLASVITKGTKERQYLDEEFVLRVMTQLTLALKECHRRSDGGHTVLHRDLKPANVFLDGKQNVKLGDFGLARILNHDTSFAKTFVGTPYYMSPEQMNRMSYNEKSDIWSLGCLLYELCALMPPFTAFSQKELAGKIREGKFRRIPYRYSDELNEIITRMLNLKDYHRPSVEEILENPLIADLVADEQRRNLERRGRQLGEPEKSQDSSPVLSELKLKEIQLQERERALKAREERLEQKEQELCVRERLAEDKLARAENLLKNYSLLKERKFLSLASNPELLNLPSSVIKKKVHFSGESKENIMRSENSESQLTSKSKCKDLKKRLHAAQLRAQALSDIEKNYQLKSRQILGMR

Structure (SMILES) | effect on | mode | method | tested at | measurement | result
CC(=O)Nc1c(C(C)=O)c(=O)n(C)c2nc(-c3ccc(Cl)cc3Cl)c(-c3ccc(Cl)cc3)cc12 | cell-free assay | – | competition with immobilised ligand | 1 µM | remaining binding | 100%
COc1cc2ncnc(Nc3ccc(Oc4ccccc4)cc3C)c2cc1OC | enzyme activity | inhibitor | – | 1 µM | inhibition | 1%
CN1CC(Oc2cnc(C#N)cc2-c2ccn3nc(NC(=O)C4CC4)cc3c2)C1 | enzyme activity | inhibitor | – | 1 µM | inhibition | 5%
COc1cc(Nc2cnc(C#N)c(O[C@H](C)CN(C)C)n2)ncc1-c1cnn(C)c1 | enzyme activity | inhibitor | radiometric | 10 µM | remaining activity | 64%
CC(C)c1ccc(NC(=O)c2cccs2)c(-c2nc3ccccc3[nH]c2=O)c1 | enzyme activity | inhibitor | – | 1 µM | activity vs control | 93%
CC1(C)NC(=O)c2[nH]c3c(Cl)c(Cl)ccc3c2C1C#N (centres unmarked) | thermal stability | – | DSF | 10 µM | ΔTm | -0.8 °C
O=C(Nc1cnn(-c2csc(C(=O)NC3COC3)c2)c1)Nc1c(F)cccc1Cl | enzyme activity | inhibitor | – | 5 µM | remaining activity | 96.2%
Cn1c2c(Cl)c(Cl)ccc2c2cn[nH]c(=O)c21 | thermal stability | – | DSF | 10 µM | ΔTm | -0.6 °C
FC(F)(F)Oc1cccc(-c2cnc3ccc(-c4ccncc4)nn23)c1 | enzyme activity | inhibitor | radiometric | 5 µM | activity vs control | 88%
CN(C)CC#Cc1ccc(OCCCc2sc(N3CCc4cccc(C(=O)Nc5nc6ccccc6s5)c4C3)nc2C(=O)O)c(F)c1 | cell-free assay | – | competition with immobilised ligand | 1 µM | remaining binding | 92%
Nc1ncnc2occ(-c3ccc(NC(=O)Nc4cc(C(F)(F)F)ccc4F)cc3)c12 | cell-free assay | inhibitor | – | 20 µM | remaining signal | 2.1%
Cc1ccc(C(=O)NCc2ccsc2)cc1C#Cc1cn(C(C)C)c2ncnc(N)c12 | enzyme activity | inhibitor | – | 1 µM | activity vs control | 111%
COc1cc2ncnc(Nc3ccc(F)c(Cl)c3)c2cc1OCCCN1CCOCC1 | cell-free assay | – | – | 0.5 µM | remaining signal | 98.4%
CNCc1ccc(-c2cc(-c3nc(-c4ccc(S(=O)(=O)C(C)C)cc4)cnc3N)on2)cc1 | enzyme activity | inhibitor | – | 0.4 µM | inhibition | 0%
CCC(=N\O)/C(C)=C/c1ccc(F)cc1 | cell-free assay | – | competition with immobilised ligand | 1 µM | remaining binding | 100%
CCN(CC)CCNC(=O)c1c(C)[nH]c(/C=C2\C(=O)Nc3ccc(F)cc32)c1C | enzyme activity | inhibitor | – | 0.3 µM | inhibition | 9%
COc1ccc2c(c1)O[C@H](c1ccc(OC)c(OC)c1)C[C@@H]2NC(=O)C1(c2ccc3c(c2)OC(F)(F)O3)CC1 | cell-free assay | – | competition with immobilised ligand | 1 µM | remaining binding | 100%
CN1CCC2(CC1)NC(=O)c1c(c3ccc(Cl)c(Cl)c3n1C)C2C#N (racemic) | thermal stability | – | DSF | 10 µM | ΔTm | 0.1 °C
CN(C(=O)c1ccccc1)c1cc(N(C)c2ccc3c(c2)CCc2ccc(C(=O)NCCN4CCOCC4)cc2C3=O)ccc1F | cell-free assay | – | competition with immobilised ligand | 1 µM | remaining binding | 96%

Structure (SMILES) | effect on | mode | method | tested at | measurement | result
Clc1ccc(Nc2nnc(Cc3ccncc3)c3ccccc23)cc1 | cell-free assay | – | – | 0.5 µM | remaining signal | 101%
CC(C)(C)C(=O)c1sc(NC2CCCCC2)nc1N | enzyme activity | inhibitor | – | 10 µM | remaining activity | 93%
CNC(=O)c1cc(Oc2ccc(NC(=O)Nc3ccc(Cl)c(C(F)(F)F)c3)cc2)ccn1 | enzyme activity | inhibitor | – | 10 µM | inhibition | -16%
Cc1ccc(C(=O)Nc2ccc(CN3CCN(C)CC3)c(C(F)(F)F)c2)cc1C#Cc1cnc2cccnn12 | enzyme activity | inhibitor | – | 23.5 nM | remaining activity | 92%
CN(C)C1CCN(CC#Cc2nn(C3CCCC3)c3nc(NCc4ccccc4)ncc23)C1 (centres unmarked) | enzyme activity | inhibitor | FRET | 1 µM | inhibition | 4%
CCN(CC)c1ccc(C2=NNC(=O)CC2C)cc1[N+](=O)[O-] (centres unmarked) | enzyme activity | inhibitor | – | 10 µM | remaining activity | 91%
CC(C)(C)c1nc(-c2cccc(NS(=O)(=O)c3c(F)cccc3F)c2F)c(-c2ccnc(N)n2)s1 | enzyme activity | inhibitor | radiometric | 1 µM | remaining activity | 83%
CC(C)CC(=O)N1CCc2nc(-c3ccc(Br)cc3)nc(N(C)Cc3ccccc3)c2C1 | cell-free assay | – | competition with immobilised ligand | 0.1 µM | remaining binding | 100%
CNc1cccc2cc(C(=O)Nc3ccc(C(=O)O)cc3)c(=O)[nH]c12 | enzyme activity | inhibitor | – | 10 µM | inhibition | 3.2%
CC(C)(O)[C@H]1CC[C@H](Nc2ccc3ncc(-c4cccc(C(F)(F)F)c4)n3n2)CC1 | enzyme activity | inhibitor | – | 1 µM | remaining activity | 100%
FC(F)c1nc2ccccc2n1-c1nc(N2CCOCC2)nc(N2CCOCC2)n1 | enzyme activity | inhibitor | – | 10 µM | remaining activity | 106%
Cc1cc(NC(=O)c2cccc3cc(-c4cccc5[nH]nc(N)c45)ccc23)ccc1F | enzyme activity | inhibitor | – | 0.1 µM | activity vs control | 99%
N#CCCc1ccc2c(c1)-c1[nH]c3ccc([N+](=O)[O-])cc3c1CC(=O)N2 | cell-free assay | – | – | 0.5 µM | remaining signal | 92.7%
CCCOc1ccc(OC)c(F)c1C(=O)c1ccc(C(=O)N[C@@H]2CNC[C@H]2NC(=O)c2ccc3[nH]ncc3c2)cc1 | enzyme activity | inhibitor | – | 10 µM | remaining activity | 66%
CC/C(=N\NC(=O)NCc1cccc(O)c1)c1ccc(O)c(C)c1O | enzyme activity | inhibitor | – | 0.1 µM | inhibition | -2.4%
Cc1noc([C@H]2C[C@@H](c3ccc(C(F)(F)F)cc3)CN(C(=O)N3CCS(=O)(=O)C3)C2)n1 | cell-free assay | – | competition with immobilised ligand | 1 µM | remaining binding | 100%
Cc1ccc(Nc2nccc(N(C)c3ccc4c(C)n(C)nc4c3)n2)cc1S(N)(=O)=O | enzyme activity | inhibitor | – | 0.3 µM | inhibition | 2%
Nc1cnc(N2CCc3cc(S(=O)(=O)Nc4c(F)cc(Cl)cc4F)cc(N4CCCC4=O)c32)nc1 | cell-free assay | – | competition with immobilised ligand | 1 µM | remaining binding | 89%
Cn1c2c(c3ccc(Cl)c(Cl)c31)C(C#N)C1(CCCC1)NC2=O (centres unmarked) | thermal stability | – | DSF | 10 µM | ΔTm | 0.3 °C
